ChEMBL document CHEMBL3397026, “Synthesis and structure-activity relationships of novel phenoxyacetamide inhibitors of the Pseudomonas aeruginosa type III secretion system (T3SS)” (Bioorg Med Chem, 2015)

Legend:
CHO = test: Cytotoxicity against CHO cells by LDH release assay; type: cell-based; settings: Cricetulus griseus
Outline: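 Assay run in parallel with the T3SS translocation assay, with CHO cells and compound but no P. aeruginosa. Cell death read as LDH release; CC50 derived.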

[1] = Inhibition of T3SS-mediated secretion of an ExoS-beta-lactamase fusion protein into the culture medium in Pseudomonas aerguinosa MDM973 assessed as inhibition of nitrocefin hydrolysis by secretion assay; set-up: species or system Pseudomonas aeruginosa
Outline: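 ExoS-βLA fusion protein secreted by strain MDM973, detected as hydrolysis of chromogenic nitrocefin by the externalized enzyme. Absorbance read at 490 nm. Percent inhibition calculated relative to drug-free (0%) and uninduced controls (no ExoS-βLA secreted; 100%).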

[2] = Inhibition of T3SS-mediated translocation in Pseudomonas aerguinosa PA99U co-expressing PcrV and PopB/PopD assessed as inhibition of ExoU-mediated lysis of co-incubated CHO cells by LDH release assay; type: cell-based; settings: Pseudomonas aeruginosa
Outline: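 CHO cells co-incubated with P. aeruginosa PA99U33 plus compound, with procedure otherwise per earlier work. ExoU-mediated CHO lysis read out as LDH release. A parallel run without bacteria gave CHO cytotoxicity (CC50).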

IC50 [1]	Structure (SMILES)	IC50 (CHO)	other results
–	CC(Oc1ccc(Cl)cc1Cl)C(=O)NCc1cccc2[nH]ccc12 (centres undefined)	24 µM	–
> 100 µM	O=C(COc1ccc(Cl)cc1Cl)NCc1ccc2c(c1)OCO2	–	–
> 100 µM	CC(C)(Oc1ccc(Cl)cc1Cl)C(=O)NCc1ccc2c(c1)OCO2	–	–
–	CCC(Oc1ccc(Cl)cc1Cl)C(=O)NCc1ccc2c(c1)OCO2 (centres undefined)	67 µM	–
> 100 µM	CCCC(Oc1ccc(Cl)cc1Cl)C(=O)NCc1ccc2c(c1)OCO2 (centres undefined)	–	–
> 100 µM	CC(C)C(Oc1ccc(Cl)cc1Cl)C(=O)NCc1ccc2c(c1)OCO2 (centres undefined)	–	–
–	CC(Oc1ccc(Cl)cc1)C(=O)NCc1ccc2c(c1)OCO2 (centres undefined)	65 µM	–
> 100 µM	CC(Oc1ccc(Cl)cc1F)C(=O)NCc1ccc2c(c1)OCO2 (centres undefined)	–	–
> 100 µM	CC(Oc1ccc(F)cc1F)C(=O)NCc1ccc2c(c1)OCO2 (centres undefined)	–	–
> 100 µM	CC(Oc1ccc(C#N)cc1Cl)C(=O)NCc1ccc2c(c1)OCO2 (centres undefined)	–	–
> 100 µM	COc1ccc(OC(C)C(=O)NCc2ccc3c(c2)OCO3)c(Cl)c1 (centres undefined)	–	–
–	CC(Oc1ccc(Cl)cc1Cl)C(=O)NCc1ccc(F)cc1 (centres undefined)	59 µM	–
> 100 µM	CC(C(=O)NCc1ccc2c(c1)OCO2)S(=O)(=O)c1ccc(Cl)cc1Cl (centres undefined)	–	–
> 100 µM	CC(C(=O)NCc1ccc(F)cc1)S(=O)(=O)c1ccc(Cl)cc1Cl (centres undefined)	–	–
> 100 µM	CC(Cc1ccc(Cl)cc1Cl)C(=O)NCc1ccc2c(c1)OCO2 (centres undefined)	–	–
> 100 µM	CC(Cc1ccc(Cl)cc1Cl)C(=O)NCc1ccc(F)cc1 (centres undefined)	–	–
–	C[C@H](NC(=O)[C@@H](C)Oc1ccc(Cl)cc1Cl)c1ccc(F)cc1	32 µM	–
–	C[C@@H](Oc1ccc(Cl)cc1Cl)C(=O)N[C@H](C)c1ccc(F)cc1	97 µM	–
–	CC(Oc1ccc(Cl)cc1Cl)C(=O)NC1(c2ccc(F)cc2)CC1 (centres undefined)	28 µM	–
> 100 µM	CC(Oc1ccc(Cl)cc1Cl)C(=O)NC(C(=O)O)c1ccc(F)cc1 (centres undefined)	–	–
> 100 µM	CC(Oc1ccc(Cl)cc1Cl)C(=O)Nc1ccc(F)cc1 (centres undefined)	–	–
–	CC(Oc1ccc(Cl)cc1Cl)C(=O)NCCc1ccc(F)cc1 (centres undefined)	17 µM	–

IC50 [1]	Structure (SMILES)	IC50 (CHO)	other results
> 100 µM	CC(Oc1ccc(Cl)cc1Cl)C(=O)NCCCc1ccc(F)cc1 (centres undefined)	–	–
> 100 µM	CC(Oc1ccc(Cl)cc1Cl)C(=O)OCc1ccc(F)cc1 (centres undefined)	–	–
> 100 µM	CC(Oc1ccc(Cl)cc1Cl)C(=O)OCCc1ccc(F)cc1 (centres undefined)	–	–
–	CC(Oc1ccc(Cl)cc1Cl)C(=O)NNc1ccc(F)cc1 (centres undefined)	35 µM	–
–	CC(Oc1ccc(Cl)cc1Cl)C(=O)NNCc1ccc(F)cc1 (centres undefined)	31 µM	–
–	CC(Oc1ccc(Cl)cc1Cl)C(=O)NOCc1ccc(F)cc1 (centres undefined)	59 µM	–
> 100 µM	CC(Oc1ccc(Cl)cc1Cl)C(=O)CCc1ccc(F)cc1 (centres undefined)	–	–
–	CC(Oc1ccc(Cl)cc1Cl)C(=O)NCc1ccccc1 (centres undefined)	95 µM	–
–	CC(Oc1ccc(Cl)cc1Cl)C(=O)NCc1cccc(F)c1 (centres undefined)	27 µM	–
–	CC(Oc1ccc(Cl)cc1Cl)C(=O)NCc1ccccc1F (centres undefined)	47 µM	–
–	CC(Oc1ccc(Cl)cc1Cl)C(=O)NCc1ccc(Cl)cc1 (centres undefined)	39 µM	–
–	CC(Oc1ccc(Cl)cc1Cl)C(=O)NCc1cccc(Cl)c1 (centres undefined)	19 µM	–
–	Cc1ccc(CNC(=O)C(C)Oc2ccc(Cl)cc2Cl)cc1 (centres undefined)	25 µM	–
–	Cc1cccc(CNC(=O)C(C)Oc2ccc(Cl)cc2Cl)c1 (centres undefined)	45 µM	–
–	COc1ccc(CNC(=O)C(C)Oc2ccc(Cl)cc2Cl)cc1 (centres undefined)	71 µM	–
–	COc1ccc(CNC(=O)C(C)Oc2ccc(Cl)cc2Cl)cc1OC (centres undefined)	36 µM	–
–	CC(Oc1ccc(Cl)cc1Cl)C(=O)NCc1ccc2occc2c1 (centres undefined)	11 µM	–
–	CC(Oc1ccc(Cl)cc1Cl)C(=O)NCc1ccc2cc[nH]c2c1 (centres undefined)	9.4 µM	–
–	CC(Oc1ccc(Cl)cc1Cl)C(=O)NCc1cc2ccccc2[nH]1 (centres undefined)	12 µM	–
–	CC(Oc1ccc(Cl)cc1Cl)C(=O)NCc1ccc2c(ccn2C)c1 (centres undefined)	6.3 µM	–
–	CC(Oc1ccc(Cl)cc1Cl)C(=O)NCc1cnc2[nH]ccc2c1 (centres undefined)	21 µM	–
–	CC[C@@H](Oc1ncc(Cl)cc1Cl)C(=O)NC(CO)c1ccc(F)cc1 (some centres undefined)	75 µM	–

Structure (SMILES)	IC50 [1]	IC50 (CHO)	other results
CC(Oc1ccc(Cl)cc1Cl)C(=O)N(C)Cc1ccc(F)cc1 (centres undefined)	28.5 µM	–	–
COc1ccccc1CNC(=O)C(C)Oc1ccc(Cl)cc1Cl (centres undefined)	28 µM	–	–
CC(Oc1ccc(Cl)cc1Cl)C(=O)NCc1ccc2sccc2c1 (centres undefined)	6 µM	30 µM	IC50 [2]: 5.3 µM
